Source: ChEMBL document CHEMBL5252516, “Linker Modification Strategies To Control the Prostate-Specific Membrane Antigen (PSMA)-Targeting and Pharmacokinetic Properties of DOTA-Conjugated PSMA Inhibitors” (J Med Chem, 2016)

Key:
[1] = Drug uptake in iv dosed BALB/c athymic nude mouse tumor xenografted with human LNCaP cells treated with 68Ga-labeled compound measured upto 120 mins by microPET imaging analysis; type: ADME, organism-based; settings: in vivo, 2 h
Method in brief: (§1)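 Male BALB/c nu/nu mice, 6–8 weeks old, with subcutaneous LNCaP xenografts (6 × 10^6 cells in 50% Matrigel, right trunk) of about 1 cm. Tail-vein injection of 68Ga-labelled compound (~30 MBq, 0.5 nmol) under sevoflurane. Dynamic µPET: 60 min emission scan, then 100–120 min scan. SUVmean for tumor, muscle and kidney at 1 h; tumor/muscle ratio. One animal per compound.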

[2] = Drug uptake in iv dosed BALB/c athymic nude mouse kidney xenografted with human LNCaP cells treated with 68Ga-labeled compound measured after 1 hr by microPET imaging analysis; type: ADME, organism-based; settings: in vivo; method in brief: as §1
[3] = Distribution coefficient, logD of the compound at pH 7.4 in n-octanol/0.1 M HEPES by shake flask method; type: physicochemical
Method in brief: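 Radiolabelled compound shaken to equilibrium in n-octanol / 0.1 M HEPES pH 7.4. Aliquots of both phases gamma-counted and logD calculated from the phase ratio. Mean ± SD.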

[4] = Retention time of the compound by HPLC; type: physicochemical
[5] = Drug uptake in iv dosed BALB/c athymic nude mouse tumor xenografted with human LNCaP cells treated with 68Ga-labeled compound measured after 1 hr by microPET imaging analysis; type: ADME, organism-based; settings: in vivo; method in brief: as §1
[6] = Binding affinity to human serum protein after 1 hr by gel filtration method; type: ADME
[7] = molecular target: T1, Glutamate carboxypeptidase 2 (Homo sapiens, UniProt Q04609); test: Inhibition of PSMA in human LNCaP cells assessed as cell surface binding per 10^6 cells using 177Lu-labeled compound after 45 mins by gamma counting analysis; type: cell-based
Method in brief: (§2)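 LNCaP cells (10^5/well) seeded on poly-L-lysine 24 h before. Incubated 45 min at 37 °C with 32 nM 177Lu-labelled compound (25 GBq/µmol) in Opti-MEM, with or without 500 µM 2-PMPA as blocker. Four ice-cold PBS washes, surface fraction stripped with 50 mM glycine pH 2.8, internalized fraction released by 0.3 M NaOH lysis. Both fractions gamma-counted, specific values given as %IA/10^6 cells. Triplicate.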
Target sequence in this assay (Q04609 whole entry, looked up): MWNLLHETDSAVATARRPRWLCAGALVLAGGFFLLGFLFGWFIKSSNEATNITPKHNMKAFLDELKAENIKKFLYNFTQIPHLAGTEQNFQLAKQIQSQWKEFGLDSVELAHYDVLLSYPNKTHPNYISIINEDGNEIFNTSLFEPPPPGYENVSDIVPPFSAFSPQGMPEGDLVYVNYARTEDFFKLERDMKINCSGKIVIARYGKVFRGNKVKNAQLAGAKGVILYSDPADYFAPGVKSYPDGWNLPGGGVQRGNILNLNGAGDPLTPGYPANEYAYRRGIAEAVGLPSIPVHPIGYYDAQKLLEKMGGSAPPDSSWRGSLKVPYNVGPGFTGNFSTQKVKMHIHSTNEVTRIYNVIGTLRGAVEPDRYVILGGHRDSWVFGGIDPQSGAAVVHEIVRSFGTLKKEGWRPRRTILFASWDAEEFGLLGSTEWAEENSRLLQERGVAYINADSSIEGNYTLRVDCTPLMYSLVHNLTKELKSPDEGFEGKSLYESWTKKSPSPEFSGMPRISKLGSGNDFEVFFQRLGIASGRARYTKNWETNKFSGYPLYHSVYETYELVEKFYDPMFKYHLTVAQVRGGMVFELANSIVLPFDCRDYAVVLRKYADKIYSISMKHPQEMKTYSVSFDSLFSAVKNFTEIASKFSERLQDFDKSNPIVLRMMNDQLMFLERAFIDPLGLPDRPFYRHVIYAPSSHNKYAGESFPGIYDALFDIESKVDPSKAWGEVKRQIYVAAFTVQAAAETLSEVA

[8] = Drug uptake in iv dosed BALB/c athymic nude mouse muscle xenografted with human LNCaP cells treated with 68Ga-labeled compound measured after 1 hr by microPET imaging analysis; type: ADME, organism-based; settings: in vivo; method in brief: as §1
[9] = Ratio of drug uptake in tumor to muscle in iv dosed BALB/c athymic nude mouse xenografted with human LNCaP cells treated with 68Ga-labeled compound measured after 1 hr by microPET imaging analysis; type: ADME, organism-based; settings: in vivo; method in brief: as §1
[10] = molecular target: T1, Glutamate carboxypeptidase 2; test: Inhibition of PSMA in human LNCaP cells assessed as specific internalization per 10^6 cells using 177Lu-labeled compound after 45 mins by gamma counting analysis; type: cell-based; method in brief: as §2
Target sequence in this assay (Q04609 whole entry, looked up): as above

[11] = molecular target: T1, Glutamate carboxypeptidase 2; test: Binding affinity to PSMA in human LNCaP cells after 45 mins in presence of 68Ga-labeled PSMA-10 by gamma counting assay; type: cell-based
Target sequence in this assay (Q04609 whole entry): as the sequence (Q04609 whole entry, looked up) above

Row | Structure (SMILES) | Drug uptake [1] | SUV [2] | logD [3] | Retention_time [4] | SUV [5] | PB [6] | specific cell surface binding (% of applied activity per 10^6 cells) [7] | SUV [8] | Ratio [9] | specific internalization (% of added activity per 10^6 cells) [10] | Ki [11]
1 | O=C(O)CC[C@H](NC(=O)N[C@@H](CCCCNC(=O)c1ccc(CNC(=O)c2ccc(CNC(=O)c3ccc(CNC(=O)CN4CCN(CC(=O)O)CCN(CC(=O)O)CCN(CC(=O)O)CC4)cc3)cc2)cc1)C(=O)O)C(=O)O | Active | 4.16 | -2.06 | 1.95 min | 0.58 | Not Active | 21.4% | 0.11 | 5.4 | 12.5% | 0.53 nM
2 | O=C(O)CC[C@H](NC(=O)N[C@@H](CCCCNC(=O)[C@H]1CC[C@H](CNC(=O)c2ccc(CNC(=O)CN3CCN(CC(=O)O)CCN(CC(=O)O)CCN(CC(=O)O)CC3)cc2)CC1)C(=O)O)C(=O)O | Not Active | 8.1 | -1.43 | 2.07 min | 0.54 | Not Active | 4.49% | 0.14 | 3.9 | 2.7% | 24.7 nM
3 | O=C(O)CC[C@H](NC(=O)N[C@@H](CCCCNC(=O)CCCCCNC(=O)c1ccc(CNC(=O)CN2CCN(CC(=O)O)CCN(CC(=O)O)CCN(CC(=O)O)CC2)cc1)C(=O)O)C(=O)O | Not Active | 4.7 | -1.92 | 1.74 min | 0.3 | Not Active | 17.7% | 0.08 | 3.8 | 2.11% | 15.3 nM
4 | O=C(O)CC[C@H](NC(=O)N[C@@H](CCCCNC(=O)[C@H](Cc1ccc2ccccc2c1)NC(=O)c1ccc(CNC(=O)CN2CCN(CC(=O)O)CCN(CC(=O)O)CCN(CC(=O)O)CC2)cc1)C(=O)O)C(=O)O | Active | 3.63 | -2.1 | 2.32 min | 0.52 | Not Active | 16.8% | 0.1 | 5.2 | 7.17% | 1.81 nM
5 | O=C(O)CC[C@H](NC(=O)N[C@@H](CCCCNC(=O)[C@H]1CC[C@H](CNC(=O)[C@H]2CC[C@H](CNC(=O)CN3CCN(CC(=O)O)CCN(CC(=O)O)CCN(CC(=O)O)CC3)CC2)CC1)C(=O)O)C(=O)O | Not Active | 4.29 | -1.12 | 2.08 min | 0.3 | Not Active | 3.88% | 0.13 | 2.3 | 1.43% | 21 nM
